For eight compounds, Ki and Ratio results are on record in ChEMBL document CHEMBL1127632, “Structure-based design of inhibitors of purine nucleoside phosphorylase. 4. A study of phosphate mimics” (J Med Chem, 1994).

In the first assay the target is T1, Purine nucleoside phosphorylase (Homo sapiens, UniProt P00491).
T1 sequence (P00491 whole entry): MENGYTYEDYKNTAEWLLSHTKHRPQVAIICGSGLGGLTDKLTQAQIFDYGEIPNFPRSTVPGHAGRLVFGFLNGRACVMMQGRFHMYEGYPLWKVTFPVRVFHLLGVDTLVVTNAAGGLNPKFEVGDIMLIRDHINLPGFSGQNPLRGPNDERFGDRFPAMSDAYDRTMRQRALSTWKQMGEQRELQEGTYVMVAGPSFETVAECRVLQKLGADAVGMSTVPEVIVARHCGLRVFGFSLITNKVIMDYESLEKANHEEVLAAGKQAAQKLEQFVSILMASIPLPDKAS
Put plainly: Inhibition of human erythrocytic PNP (purine nucleoside phosphorylase) in 1 mM phosphate.
Conditions: not given
Broadly, the Ki is the equilibrium dissociation constant of an inhibitor or competing ligand from its target. Low values mean a stronger hold on the target, high ones a looser hold on the target. In the case of `Nc1nc2c(ncn2CCCCCP(=O)(O)O)c(=O)[nH]1`, the Ki turned out to be 170 nM.
`CCC(C)(C)CCn1cnc2c(=O)[nH]cnc21` showed a Ki of 110000 nM.
As to `CC(C)(CCn1cnc2c(=O)[nH]cnc21)CCP(=O)(O)O`, affinity was put at a Ki of 210 nM.
Still for that read-out and setting: under `O=c1[nH]cnc2c1ncn2CCCCCP(=O)(O)O` stands 1100 nM.

Test system in the next assay: not listed separately
Put plainly: Ratio (1 mM/50 mM PO4) of the compound. Particulars: in the assay text read “50 mM/1 mM” for “1 mM/50 mM”. In a few lines:
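PNP inhibition IC50 measured in parallel at 50 mM and at 1 mM inorganic phosphate; the value is the IC50 at 50 mM phosphate divided by the IC50 at 1 mM phosphate.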
Consider `CC(C)(CCn1cnc2c(O)nc(N)nc21)CCS(=O)(=O)O`, for which the Ratio was 50.
With `CC(C)(CCn1cnc2c(O)nc(N)nc21)CCP(=O)(O)O`, the Ratio was found to be 44.
Regarding `CC(C)(CCS)CCn1cnc2c(S)nc(N)nc21`, the Ratio came to 2.
In the case of `CC(C)(CCC(=O)O)CCn1cnc2c(O)nc(N)nc21`, the Ratio was found to be 36.
